Assay results reported in PMC9720105 (Redox Biology, 2022).

Tests used:
[1] = target: recombinant KEAP1-Kelch domain (Homo sapiens, UniProt Q14145); experiment: biochemical; type: binding
KEAP1 in HEK293T cells = KEAP1 in HEK293T cells (Homo sapiens, UniProt Q14145); experiment: KEAP1 degradation in HEK293T cells; type: cell-based
KEAP1 in BEAS-2B cells = KEAP1 in BEAS-2B cells (Homo sapiens, UniProt Q14145); experiment: KEAP1 degradation in BEAS-2B cells; type: cell-based
KEAP1 in HCA7 cells = KEAP1 in HCA7 cells (Homo sapiens, UniProt Q14145); experiment: KEAP1 degradation in HCA7 cells; type: cell-based; conditions: 48 h
Outline: (§1)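 HEK293T, HCA7 and A549 cells were grown in DMEM with 10% FBS and pen/strep; BEAS-2B in LHC-9 with pen/strep; all at 37 °C, 10% CO₂. Cells were exposed to test compound for 48 h, lysed, run on 4–12% SDS-PAGE and transferred to nitrocellulose. Blocking was 5% skim milk for 1 h at RT. Probes were anti-KEAP1, CRBN, NQO1 or HO-1, with HRP anti-β-actin loading control and HRP secondaries. Blots represent 3 independent experiments.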

[2] = target: KEAP1 (G333C mutation in the KEAP1-Kelch domain) in A549 cells (Homo sapiens, UniProt Q14145, G333C); experiment: KEAP1 degradation in A549 cells; type: cell-based; conditions: 48 h
Outline: as §1

CRBN = CRBN (Homo sapiens, UniProt Q96SW2); experiment: CRBN levels by immunoblotting; type: cell-based; conditions: HEK293T, HCA7, BEAS-2B, and A549 cells, 48 h
Outline: as §1

[3] = tested on: NRF2 downstream targets, NQO1 and HO-1; experiment: NQO1 and HO-1 protein levels in HEK293T and HCA7 cell lines; type: cell-based; conditions: 48 h
Outline: as §1

[4] = tested on: HepG2 ARE-luciferase reporter cells; experiment: ARE-luciferase activity assay; type: cell-based; conditions: 48 h, 14: maximum at 1 μM
[5] = tested on: NQO1 and GCLM in BEAS-2B cells; experiment: NQO1 and GCLM protein expression in BEAS-2B cells; type: cell-based, human; conditions: 48 h, all tested concentrations
[6] = tested on: NQO1, TALDO1, and GCLM mRNA in BEAS-2B cells; experiment: Quantitative RT-PCR of antioxidant genes in BEAS-2B cells; type: cell-based, human; conditions: 0.13 μM, 48 h
Outline: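 BEAS-2B cells were treated with 0.13 μM test compound for 48 h. RNA was extracted, reverse transcribed (SuperScript IV) and quantified by SYBR Green qPCR. Expression was normalized to 18S by the delta-delta-Ct method. Three independent experiments, each in technical triplicate; mean and S.D.; unpaired t-test.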

BEAS-2B cells proteome = experiment: Label-free quantitative MS proteomics in BEAS-2B cells; type: cell-based, human; conditions: 0.13 μM, 48 h, vs DMSO
Outline: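 BEAS-2B cells received DMSO or 0.13 μM test compound for 48 h, then were lysed in 5% SDS/50 mM TEAB. 20 μg protein was processed on S-traps (chloroacetamide alkylation), digested with trypsin/Lys-C and cleaned on SDB stage tips. About 100 ng peptide ran on a 48 min C18 gradient, timsTOF DIA-PASEF. Library-free search against human UniProt, 1% precursor FDR, MaxLFQ quantitation. Hits: >1.5-fold versus DMSO, adjusted P <0.01.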

BEAS-2B cells = experiment: Flow cytometric detection of cell viability after tBHP; type: cell-based, human; conditions: 50 μM tBHP
Outline: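 BEAS-2B cells (LHC-9 with pen/strep) were seeded at 1.2 × 10⁴ cells/well overnight, pre-treated with test compound for 24 h, then given 50 μM tBHP for 24 h. Harvested cells were stained with 1 μg/mL propidium iodide. Gating used FSC-A/SSC-A to exclude debris and FSC-H/FSC-A to exclude doublets. Viability was % PI-negative cells. Three independent assays, single points each; mean and S.D.; unpaired t-test.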

Sequence of KEAP1 in HEK293T cells (Q14145 whole entry): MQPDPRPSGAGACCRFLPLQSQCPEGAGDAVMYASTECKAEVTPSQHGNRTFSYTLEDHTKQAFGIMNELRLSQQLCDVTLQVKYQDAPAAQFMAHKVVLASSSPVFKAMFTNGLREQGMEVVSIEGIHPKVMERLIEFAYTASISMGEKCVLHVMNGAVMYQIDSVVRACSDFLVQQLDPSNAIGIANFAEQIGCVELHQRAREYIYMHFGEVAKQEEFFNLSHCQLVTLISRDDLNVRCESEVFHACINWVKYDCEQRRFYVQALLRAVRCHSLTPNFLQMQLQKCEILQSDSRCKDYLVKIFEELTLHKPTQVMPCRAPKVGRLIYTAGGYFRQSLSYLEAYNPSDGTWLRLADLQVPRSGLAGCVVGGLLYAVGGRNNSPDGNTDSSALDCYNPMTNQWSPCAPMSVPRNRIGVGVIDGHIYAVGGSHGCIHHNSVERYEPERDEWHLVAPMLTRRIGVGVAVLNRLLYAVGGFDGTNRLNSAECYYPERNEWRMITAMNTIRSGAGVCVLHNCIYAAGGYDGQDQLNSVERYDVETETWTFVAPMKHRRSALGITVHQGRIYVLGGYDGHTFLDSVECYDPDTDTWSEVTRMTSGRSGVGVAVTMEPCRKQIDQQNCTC
Sequence of CRBN (Q96SW2 whole entry): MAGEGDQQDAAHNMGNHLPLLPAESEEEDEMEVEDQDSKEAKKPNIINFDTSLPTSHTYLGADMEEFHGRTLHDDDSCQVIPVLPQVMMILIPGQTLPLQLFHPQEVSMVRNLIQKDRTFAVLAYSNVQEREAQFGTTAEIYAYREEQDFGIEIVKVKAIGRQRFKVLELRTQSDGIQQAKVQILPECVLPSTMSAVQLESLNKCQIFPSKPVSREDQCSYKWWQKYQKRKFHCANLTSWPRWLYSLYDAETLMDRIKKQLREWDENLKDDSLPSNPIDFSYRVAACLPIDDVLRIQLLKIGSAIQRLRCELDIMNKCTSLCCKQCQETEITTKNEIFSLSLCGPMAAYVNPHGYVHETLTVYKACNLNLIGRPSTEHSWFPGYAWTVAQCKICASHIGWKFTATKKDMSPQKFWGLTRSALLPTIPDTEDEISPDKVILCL
Sequence of KEAP1 in HCA7 cells (Q14145 whole entry): as the sequence (Q14145 whole entry) above
Sequence of KEAP1 in BEAS-2B cells (Q14145 whole entry): as above
Sequence of KEAP1 (G333C mutation in the KEAP1-Kelch domain) in A549 cells (Q14145 whole entry G333C, the tested form may be a part): as the sequence (Q14145 whole entry) above, with G333C counted along it
Sequence of recombinant KEAP1-Kelch domain (Q14145 312-624): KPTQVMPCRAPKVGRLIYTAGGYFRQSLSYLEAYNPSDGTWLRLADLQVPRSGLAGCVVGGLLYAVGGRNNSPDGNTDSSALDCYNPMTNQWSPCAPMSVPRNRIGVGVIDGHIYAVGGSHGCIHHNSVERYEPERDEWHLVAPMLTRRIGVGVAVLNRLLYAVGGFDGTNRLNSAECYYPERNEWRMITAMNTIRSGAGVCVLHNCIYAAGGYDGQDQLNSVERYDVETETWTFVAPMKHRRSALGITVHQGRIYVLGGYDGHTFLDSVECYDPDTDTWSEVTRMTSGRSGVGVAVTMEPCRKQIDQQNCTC

## Cc1ccc(C(CC(=O)O)c2cc(OCCCCCCCNc3cccc4c3C(=O)N(C3CCC(=O)NC3=O)C4=O)c3c(c2)nnn3C)cc1CN1C[C@@H](C)Oc2ccccc2S1(=O)=O (stereo partly drawn) [Compound 14, 3-(7-((7-((2-(2,6-Dioxopiperidin-3-yl)-1,3-dioxoisoindolin-4-yl)amino)heptyl)oxy)-1-methyl-1H-benzo[d][1,2,3]triazol-5-yl)-3-(4-methyl-3-(((R)-4-methyl-1,1-dioxido-3,4-dihydro-2H-benzo[b][1,4,5]oxathiazepin-2-yl)methyl)phenyl)propanoic acid]
[1]
  IC50: 0.046 µM
KEAP1 in HEK293T cells; HEK293T cells, 48 h
  KEAP1 degradation / expression: robust degradation of KEAP1
KEAP1 in HEK293T cells; HEK293T cells, 48 h and 72 h, comparison of 8 and 14
  KEAP1 degradation at longer time points: degraded KEAP1 more efficiently at 48 and 72 h compared to 8
KEAP1 in HEK293T cells; HEK293T cells, dose titration 0.01–8 μM, 24 h
  hook effect observed at concentrations higher than: higher than 1 μM
KEAP1 in HEK293T cells; HEK-293T, read-out: maximum degradation (Dmax)
  Dmax at 1 µM: 94%
KEAP1 in BEAS-2B cells
  Dmax at 0.0625 µM: 90%
KEAP1 in HCA7 cells
  KEAP1 degradation / expression: robust degradation of KEAP1
[2]
  KEAP1 degradation: did not degrade KEAP1
CRBN
  CRBN levels: no change in CRBN levels
[3]
  HO-1 protein expression: upregulated
  NQO1 protein expression: upregulated
[4]
  induction of luciferase signal compared to the DMSO control group: 3.5 fold
[5]
  increased expression of NQO1 and GCLM, compared with KEAP1 inhibitor 2: equipotent
[6]
  mRNA induction of GCLM: 2 fold
  mRNA induction of NQO1: 4 fold
  mRNA induction of TALDO1: 2 fold
BEAS-2B cells proteome
  ABHD4 abundance (proteomics): significantly upregulated
  ZFP91 abundance (proteomics): Off-target degradation of ZFP91
  abundance of KEAP1 (proteomics): significantly reduced the abundance of KEAP1
  abundance of other Kelch domain proteins KBTBD4, KLHDC2, and KLHL11 (proteomics): not impacted
BEAS-2B cells; between 500 and 16 nM
  rescue of cell viability from tBHP, comparison of 14 and 2: equal potent
BEAS-2B cells; concentrations lower than 16 nM
  rescue of cell viability from tBHP, comparison of 14 and 2: less effective
